What follows are compounds tested against T1, UniProt Q8VGJ5. Conditions: stereoisomer not certain.
T1 sequence (whole entry): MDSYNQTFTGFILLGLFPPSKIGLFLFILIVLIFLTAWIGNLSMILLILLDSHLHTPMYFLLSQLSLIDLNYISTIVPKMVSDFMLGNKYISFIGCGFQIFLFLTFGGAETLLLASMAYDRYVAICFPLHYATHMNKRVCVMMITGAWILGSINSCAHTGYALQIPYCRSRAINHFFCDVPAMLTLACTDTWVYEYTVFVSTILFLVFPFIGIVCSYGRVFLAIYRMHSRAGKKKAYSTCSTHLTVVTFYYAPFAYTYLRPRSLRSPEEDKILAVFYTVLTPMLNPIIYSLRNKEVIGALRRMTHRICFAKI
In short: (§1)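 Assay methods differ from source to source, frequently being transient luciferase assays in mammalian cell lines. For each receptor–molecule pair, the label responsive (active) applies when the original authors judged the measured signal statistically different from baseline, and non-responsive (inactive) applies otherwise.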

Structure (SMILES) | odorant receptor agonist call
O=c1cc(O)c2ccccc2o1 | inactive
CCC1CCC(=O)O1 (configuration not stated) | active
C=CCOC(=O)Cc1ccccc1 | active
C=CCc1ccccc1 | inactive

Each compound was assayed against T2, UniProt Q8VGL0. Conditions: stereoisomer not certain.
T2 sequence (whole entry): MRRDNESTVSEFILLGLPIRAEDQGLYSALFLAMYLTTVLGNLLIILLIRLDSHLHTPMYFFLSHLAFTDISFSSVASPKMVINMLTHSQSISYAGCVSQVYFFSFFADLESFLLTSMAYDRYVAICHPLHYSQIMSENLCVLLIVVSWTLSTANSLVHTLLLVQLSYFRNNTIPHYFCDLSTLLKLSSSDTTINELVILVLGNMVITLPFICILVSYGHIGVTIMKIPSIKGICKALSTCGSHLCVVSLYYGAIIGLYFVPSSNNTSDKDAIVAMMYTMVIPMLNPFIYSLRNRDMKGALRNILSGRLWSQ
In short: as §1

Structure (SMILES) | odorant receptor agonist call
Cc1ccc(OC(=O)Cc2ccccc2)cc1 | inactive
O=c1cc(O)c2ccccc2o1 | inactive
CC(C=O)Cc1ccc2c(c1)OCO2 (configuration not stated) | inactive
CCCCC(Br)C(=O)O (configuration not stated) | inactive
CSSC | inactive
CCCCCCC(Br)C(=O)O (configuration not stated) | inactive
O=Cc1ccc2c(c1)OCO2 | inactive
O=CC=Cc1ccccc1 | inactive
COc1ccc(C=O)cc1 | inactive
C=C(C)C1CC=C(C=O)CC1 (configuration not stated) | inactive
CCC1CCC(=O)O1 (configuration not stated) | inactive
C=CCOC(=O)Cc1ccccc1 | inactive
OCc1ccc2c(c1)OCO2 | inactive
C=CCc1ccccc1 | inactive
Oc1ccccc1Br | inactive
O=Cc1ccccc1 | inactive

The compounds below were run against T3, UniProt Q8VGL7. Conditions: stereoisomer not certain.
T3 sequence (whole entry): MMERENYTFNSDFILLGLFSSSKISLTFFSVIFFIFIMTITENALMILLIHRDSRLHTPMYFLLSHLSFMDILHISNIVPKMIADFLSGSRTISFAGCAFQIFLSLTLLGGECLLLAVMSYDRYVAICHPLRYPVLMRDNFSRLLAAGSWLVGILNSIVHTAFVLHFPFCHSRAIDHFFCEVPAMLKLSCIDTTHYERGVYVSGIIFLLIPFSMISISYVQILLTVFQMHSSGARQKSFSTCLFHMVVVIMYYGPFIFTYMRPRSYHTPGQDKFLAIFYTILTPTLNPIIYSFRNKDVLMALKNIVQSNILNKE
In short: as §1

Structure (SMILES) | odorant receptor agonist call
O=c1cc(O)c2ccccc2o1 | inactive
CCC1CCC(=O)O1 (configuration not stated) | inactive
C=CCOC(=O)Cc1ccccc1 | inactive
C=CCc1ccccc1 | inactive

What follows are compounds tested against T4, UniProt Q8VGM2. Conditions: stereoisomer not certain.
T4 sequence (whole entry): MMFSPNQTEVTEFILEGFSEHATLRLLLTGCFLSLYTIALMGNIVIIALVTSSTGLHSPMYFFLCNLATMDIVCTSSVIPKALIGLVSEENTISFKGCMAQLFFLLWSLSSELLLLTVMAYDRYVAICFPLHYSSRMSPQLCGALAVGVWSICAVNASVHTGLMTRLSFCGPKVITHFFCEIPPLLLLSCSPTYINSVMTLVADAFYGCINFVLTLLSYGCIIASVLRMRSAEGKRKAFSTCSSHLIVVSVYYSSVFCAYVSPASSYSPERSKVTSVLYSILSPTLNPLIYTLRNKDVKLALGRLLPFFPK
In short: as §1

Structure (SMILES) | odorant receptor agonist call
O=c1cc(O)c2ccccc2o1 | inactive
CCC1CCC(=O)O1 (configuration not stated) | inactive
C=CCOC(=O)Cc1ccccc1 | inactive
C=CCc1ccccc1 | inactive

Each compound was assayed against T5, UniProt Q8VGP6. Conditions: stereoisomer not certain.
T5 sequence (whole entry): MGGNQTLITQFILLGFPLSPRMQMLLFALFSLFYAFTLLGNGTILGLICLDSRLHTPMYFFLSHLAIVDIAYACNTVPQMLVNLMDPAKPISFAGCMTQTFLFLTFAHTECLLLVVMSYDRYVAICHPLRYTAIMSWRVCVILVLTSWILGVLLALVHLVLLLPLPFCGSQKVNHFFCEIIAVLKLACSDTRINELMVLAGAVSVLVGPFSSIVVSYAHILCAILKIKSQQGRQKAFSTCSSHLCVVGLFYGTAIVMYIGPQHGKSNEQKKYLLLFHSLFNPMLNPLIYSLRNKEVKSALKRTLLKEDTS
In short: as §1

Structure (SMILES) | odorant receptor agonist call
O=c1cc(O)c2ccccc2o1 | inactive
CCC1CCC(=O)O1 (configuration not stated) | inactive
C=CCOC(=O)Cc1ccccc1 | active
C=CCc1ccccc1 | inactive

Each compound was assayed against T6, UniProt Q8VGQ3. Conditions: stereoisomer not certain.
T6 sequence (whole entry): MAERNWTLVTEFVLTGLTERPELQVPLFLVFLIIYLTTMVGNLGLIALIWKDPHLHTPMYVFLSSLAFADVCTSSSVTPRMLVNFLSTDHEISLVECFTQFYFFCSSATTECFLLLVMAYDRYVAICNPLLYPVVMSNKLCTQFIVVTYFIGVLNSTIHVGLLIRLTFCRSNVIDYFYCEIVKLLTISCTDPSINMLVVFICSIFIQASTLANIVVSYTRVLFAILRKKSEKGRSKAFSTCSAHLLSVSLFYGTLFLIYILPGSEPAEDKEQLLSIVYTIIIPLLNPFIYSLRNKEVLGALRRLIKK
In short: as §1

Structure (SMILES) | odorant receptor agonist call
O=c1cc(O)c2ccccc2o1 | inactive
CCC1CCC(=O)O1 (configuration not stated) | inactive
C=CCOC(=O)Cc1ccccc1 | inactive
C=CCc1ccccc1 | inactive

The compounds below were run against T7, UniProt Q8VGT4. Conditions: stereoisomer not certain.
T7 sequence (whole entry): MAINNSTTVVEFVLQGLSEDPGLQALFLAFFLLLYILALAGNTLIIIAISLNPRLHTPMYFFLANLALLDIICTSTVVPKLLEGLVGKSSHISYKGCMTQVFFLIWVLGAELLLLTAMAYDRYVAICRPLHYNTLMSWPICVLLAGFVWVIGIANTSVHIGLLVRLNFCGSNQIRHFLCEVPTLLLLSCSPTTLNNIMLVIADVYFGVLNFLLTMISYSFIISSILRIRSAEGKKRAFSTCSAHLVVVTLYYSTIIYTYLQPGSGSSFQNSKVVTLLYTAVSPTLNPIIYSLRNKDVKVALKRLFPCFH
In short: as §1

Structure (SMILES) | odorant receptor agonist call
O=c1cc(O)c2ccccc2o1 | inactive
CCC1CCC(=O)O1 (configuration not stated) | inactive
C=CCOC(=O)Cc1ccccc1 | inactive
C=CCc1ccccc1 | inactive

What follows are compounds tested against T8, UniProt Q8VGU3. Conditions: stereoisomer not certain.
T8 sequence (whole entry): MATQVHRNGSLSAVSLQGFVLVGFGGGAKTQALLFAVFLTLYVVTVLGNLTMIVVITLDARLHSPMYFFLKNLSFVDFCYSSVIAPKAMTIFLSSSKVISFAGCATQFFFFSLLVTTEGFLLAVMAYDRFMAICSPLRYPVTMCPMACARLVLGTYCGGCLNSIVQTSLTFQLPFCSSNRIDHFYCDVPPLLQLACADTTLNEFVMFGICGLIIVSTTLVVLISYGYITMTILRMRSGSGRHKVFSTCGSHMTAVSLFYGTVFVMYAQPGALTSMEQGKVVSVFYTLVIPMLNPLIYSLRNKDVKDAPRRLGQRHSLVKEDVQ
In short: as §1

Structure (SMILES) | odorant receptor agonist call
Cc1ccc(OC(=O)Cc2ccccc2)cc1 | inactive
O=c1cc(O)c2ccccc2o1 | inactive
CC(C=O)Cc1ccc2c(c1)OCO2 (configuration not stated) | inactive
CCCCC(Br)C(=O)O (configuration not stated) | inactive
CSSC | inactive
CCCCCCC(Br)C(=O)O (configuration not stated) | inactive
O=Cc1ccc2c(c1)OCO2 | inactive
O=CC=Cc1ccccc1 | inactive
COc1ccc(C=O)cc1 | inactive
C=C(C)C1CC=C(C=O)CC1 (configuration not stated) | inactive
C=CCOC(=O)Cc1ccccc1 | inactive
OCc1ccc2c(c1)OCO2 | inactive
Oc1ccccc1Br | inactive
O=Cc1ccccc1 | inactive

What follows are compounds tested against T9, UniProt Q8VGV1. Conditions: stereoisomer not certain.
T9 sequence (whole entry): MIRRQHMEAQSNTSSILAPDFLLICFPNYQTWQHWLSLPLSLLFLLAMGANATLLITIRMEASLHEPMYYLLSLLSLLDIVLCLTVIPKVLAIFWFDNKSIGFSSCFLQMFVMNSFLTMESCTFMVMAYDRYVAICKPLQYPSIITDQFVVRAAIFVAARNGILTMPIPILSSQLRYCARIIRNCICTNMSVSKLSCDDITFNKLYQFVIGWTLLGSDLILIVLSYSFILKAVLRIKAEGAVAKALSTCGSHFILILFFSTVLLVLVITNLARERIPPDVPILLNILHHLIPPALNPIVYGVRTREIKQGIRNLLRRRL
In short: as §1

Structure (SMILES) | odorant receptor agonist call
O=c1cc(O)c2ccccc2o1 | inactive
CCC1CCC(=O)O1 (configuration not stated) | inactive
C=CCOC(=O)Cc1ccccc1 | inactive
C=CCc1ccccc1 | inactive

The compounds below were run against T10, UniProt Q8VGV7. Conditions: stereoisomer not certain.
T10 sequence (whole entry): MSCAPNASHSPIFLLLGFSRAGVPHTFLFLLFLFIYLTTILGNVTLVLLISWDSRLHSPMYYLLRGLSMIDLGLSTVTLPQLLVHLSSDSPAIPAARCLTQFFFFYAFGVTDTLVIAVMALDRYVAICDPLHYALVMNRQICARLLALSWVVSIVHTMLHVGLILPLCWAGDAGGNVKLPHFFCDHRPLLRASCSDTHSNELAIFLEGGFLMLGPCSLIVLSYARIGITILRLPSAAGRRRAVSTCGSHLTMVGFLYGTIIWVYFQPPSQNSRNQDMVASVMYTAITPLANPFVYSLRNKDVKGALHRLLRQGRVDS
In short: as §1

Structure (SMILES) | odorant receptor agonist call
Cc1ccc(OC(=O)Cc2ccccc2)cc1 | inactive
O=c1cc(O)c2ccccc2o1 | inactive
CC(C=O)Cc1ccc2c(c1)OCO2 (configuration not stated) | inactive
CCCCC(Br)C(=O)O (configuration not stated) | inactive
CSSC | inactive
CCCCCCC(Br)C(=O)O (configuration not stated) | inactive
O=Cc1ccc2c(c1)OCO2 | inactive
O=CC=Cc1ccccc1 | inactive
COc1ccc(C=O)cc1 | inactive
C=C(C)C1CC=C(C=O)CC1 (configuration not stated) | inactive
C=CCOC(=O)Cc1ccccc1 | inactive
OCc1ccc2c(c1)OCO2 | inactive
Oc1ccccc1Br | inactive
O=Cc1ccccc1 | inactive

Reference: the M2OR odorant receptor database
